Source: ChEMBL document CHEMBL2434966, “Novel N-4-piperazinyl-ciprofloxacin-chalcone hybrids: synthesis, physicochemical properties, anticancer and topoisomerase I and II inhibitory activity” (Eur J Med Chem, 2013)

What was measured:
[1] = test system: A549; assay: Growth inhibition of human A549/ATCC cells assessed as cell growth at 10^-5 M after 48 hrs by sulforhodamine B assay; type: functional; conditions: A549, 48 h, read-out: Activity
How it was run: (§1)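 NCI 60-cell-line primary screen. Single concentration of 10^-5 M, 48 h incubation. End point by sulforhodamine B protein staining read spectrophotometrically. Reported as percent growth of treated cells relative to untreated control cells.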

[2] = molecular target: T1, DNA topoisomerase 1 (Homo sapiens) (UniProt P11387); assay: Inhibition of human recombinant topoisomerase 1-mediated relaxation of supercoiled pBR322 DNA at 100 uM after 30 mins by agarose gel electrophoresis relative to control
T1 sequence (whole entry): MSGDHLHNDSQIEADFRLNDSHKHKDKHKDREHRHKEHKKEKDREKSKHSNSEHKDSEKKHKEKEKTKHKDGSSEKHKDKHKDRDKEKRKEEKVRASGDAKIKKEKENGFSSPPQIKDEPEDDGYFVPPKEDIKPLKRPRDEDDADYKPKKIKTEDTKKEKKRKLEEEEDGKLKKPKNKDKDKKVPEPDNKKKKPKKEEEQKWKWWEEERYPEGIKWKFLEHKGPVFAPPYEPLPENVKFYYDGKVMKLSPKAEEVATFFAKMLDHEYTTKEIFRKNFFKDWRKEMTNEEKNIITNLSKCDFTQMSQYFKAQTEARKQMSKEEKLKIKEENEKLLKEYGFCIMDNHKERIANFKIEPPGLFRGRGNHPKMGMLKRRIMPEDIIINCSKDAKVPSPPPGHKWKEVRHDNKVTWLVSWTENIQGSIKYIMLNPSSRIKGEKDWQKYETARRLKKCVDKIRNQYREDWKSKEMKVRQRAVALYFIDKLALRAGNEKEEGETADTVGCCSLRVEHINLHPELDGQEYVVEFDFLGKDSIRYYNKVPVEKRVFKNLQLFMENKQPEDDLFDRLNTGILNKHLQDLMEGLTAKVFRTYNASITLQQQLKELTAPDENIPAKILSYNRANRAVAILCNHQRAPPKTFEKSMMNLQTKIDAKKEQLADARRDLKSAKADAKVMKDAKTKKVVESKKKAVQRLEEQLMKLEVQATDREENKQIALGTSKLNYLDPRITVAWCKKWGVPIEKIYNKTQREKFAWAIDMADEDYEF
How it was run: (§2)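 Recombinant human topo I (0.4 units) with 100 ng supercoiled pBR322, 37 °C for 30 min in Tris-HCl pH 7.9, 150 mM NaCl, 0.1% BSA, 1 mM spermidine, 5% glycerol. Compounds came from 20 mM DMSO stocks, with matched DMSO in the enzyme-only control. Stopped with sarcosyl; 1% agarose/TAE gel, ethidium stain, UV densitometry. Camptothecin was the positive control.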

[3] = test system: SW-620; assay: Growth inhibition of human SW620 cells assessed as cell growth at 10^-5 M after 48 hrs by sulforhodamine B assay; type: functional; conditions: SW-620, 48 h, read-out: Activity
How it was run: (§3)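 NCI primary one-dose screen: single concentration of 10^-5 M added to culture, 48 h incubation, SRB protein-dye endpoint. Percent growth of treated cells measured spectrophotometrically against untreated controls.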

[4] = test system: LOX IMVI; assay: Growth inhibition of human LOXIMVI cells after 48 hrs by sulforhodamine B assay; type: functional
How it was run: (§4)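 NCI 60-panel five-dose test at 10-fold dilutions, 10^-4 to 10^-8 M, with 48 h continuous exposure and SRB protein read-out. Percent growth derived from time-zero, untreated-control and treated absorbances. GI50 is the concentration where [(Ti-Tz)/(C-Tz)]×100 = 50. TGI is taken at Ti = Tz. LC50 is taken at [(Ti-Tz)/Tz]×100 = -50.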

[5] = Octanol-phosphate buffer partition coefficient, log P of the compound after 5 hrs by shake-flask method; type: physicochemical
How it was run: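 Shake-flask method: 100 µL of 0.2 mg/mL stock diluted into 1.9 mL phosphate buffer pH 7.4 plus 2 mL mutually saturated n-octanol, protected from light. Vortexed 3 min, shaken 5 h at 25 °C. Both phases assayed by UV at 272 nm; log P = log([octanol]/[aqueous]), run in triplicate.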

[6] = test system: K562; assay: Growth inhibition of human K562 cells after 48 hrs by sulforhodamine B assay; type: functional; conditions: K562, 48 h; how it was run: as §4
[7] = test system: HOP-92; assay: Growth inhibition of human HOP92 cells assessed as cell growth at 10^-5 M after 48 hrs by sulforhodamine B assay; type: functional; conditions: HOP-92, 48 h, read-out: Activity; how it was run: as §1
[8] = molecular target: T1, DNA topoisomerase 1 (Homo sapiens); assay: Inhibition of human recombinant topoisomerase 1-mediated relaxation of supercoiled pBR322 DNA at 20 uM after 30 mins by agarose gel electrophoresis relative to control; how it was run: as §2
[9] = test system: CAKI-1; assay: Growth inhibition of human CAKI-1 cells after 48 hrs by sulforhodamine B assay; type: functional; conditions: CAKI-1, 48 h; how it was run: as §4
[10] = test system: SW-620; assay: Growth inhibition of human SW620 cells after 48 hrs by sulforhodamine B assay; type: functional; conditions: SW-620, 48 h; for CC50: read-out: LC50 (the source's name)
How it was run: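 NCI 60-cell panel, five concentrations (10-fold dilutions, 0.01–100 µM), 48 h continuous exposure; SRB protein stain read spectrophotometrically. Percent growth from time-zero, untreated-control and treated absorbances. GI50 is the concentration giving 50% lower net protein increase than control. Values beyond the tested range are reported as more or less than the highest or lowest concentration.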

[11] = test system: NCI-H226; assay: Growth inhibition of human NCI-H226 cells after 48 hrs by sulforhodamine B assay; type: functional; conditions: NCI-H226, 48 h; for CC50: read-out: LC50 (the source's name)
How it was run: (§5)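 NCI five-dose screen on the full 60-cell-line panel. Cells were given 10-fold dilutions from 10^-4 to 10^-8 M with continuous 48 h exposure, and growth was read by SRB staining. Percent growth was taken from time-zero, control and treated absorbances. GI50, TGI and LC50 were then derived, the GI50 being the concentration that gives a 50% lower net protein increase than control.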

[12] = test system: RXF 393; assay: Growth inhibition of human RXF393 cells after 48 hrs by sulforhodamine B assay; type: functional; conditions: RXF 393, 48 h; for CC50: read-out: LC50 (the source's name); how it was run: as §5
[13] = test system: SK-MEL-5; assay: Growth inhibition of human SK-MEL-5 cells after 48 hrs by sulforhodamine B assay; type: functional; conditions: SK-MEL-5, 48 h; for CC50: read-out: LC50 (the source's name); how it was run: as §5
[14] = test system: HCT-15; assay: Growth inhibition of human HCT15 cells after 48 hrs by sulforhodamine B assay; type: functional; conditions: HCT-15, 48 h; how it was run: as §4
[15] = test system: SNB-19; assay: Growth inhibition of human SNB19 cells assessed as cell growth at 10^-5 M after 48 hrs by sulforhodamine B assay; type: functional; conditions: SNB-19, 48 h, read-out: Activity; how it was run: as §3
[16] = test system: MDA-MB-435; assay: Growth inhibition of human MDA-MB-435 cells after 48 hrs by sulforhodamine B assay; type: functional; conditions: MDA-MB-435, 48 h; how it was run: as §5

Row | Structure (SMILES) | growth at 10 µM [1] [%] | inhibition [2] [%] | growth at 10 µM [3] [%] | GI50 [4] [µM] | LC50 (concentration killing 50% of starting cells) [4] [µM] | TGI [4] [µM] | logP at 5 h [5] | GI50 [6] [µM] | LC50 (concentration giving 50% net cell kill) [6] [µM] | TGI [6] [µM] | growth at 10 µM [7] [%] | inhibition [8] [%] | GI50 [9] [µM] | LC50 (concentration killing 50% of starting cells) [9] [µM] | TGI [9] [µM] | GI50 [10] [µM] | TGI [10] [µM] | CC50 [10] [µM] | GI50 [11] [µM] | TGI [11] [µM] | further results
1 | COc1cc(/C=C/C(=O)c2ccc(NC(=O)CN3CCN(c4cc5c(cc4F)c(=O)c(C(=O)O)cn5C4CC4)CC3)cc2)cc(OC)c1OC | -19.2 | 67.4 | 6.38 | 0.53 | > 100 | 2.65 | 0.753 | 0.27 | > 100 | > 100 | -1.75 | 11.5 | 1.13 | > 100 | > 100 | 0.42 | 3.2 | > 100 | 0.95 | 26 | CC50 [11]: > 100 µM; GI50 [12]: 0.34 µM; TGI [12]: 1.06 µM; CC50 [12]: 3.47 µM; GI50 [13]: 1.06 µM; TGI [13]: 4.06 µM; CC50 [13]: > 100 µM; GI50 [14]: 0.45 µM; LC50 (concentration giving 50% net cell kill) [14]: > 100 µM; TGI [14]: > 100 µM; growth at 10 µM [15]: 34.9%; GI50 [16]: 0.3 µM; LC50 [16]: > 100 µM; TGI [16]: 1.7 µM
2 | O=C(CN1CCN(c2cc3c(cc2F)c(=O)c(C(=O)O)cn3C2CC2)CC1)Nc1ccc(C(=O)/C=C/c2ccccc2)cc1 | 4.12 | 57.2 | 41 | 2.32 | > 100 | > 100 | 1.29 | 3.07 | > 100 | > 100 | 14.9 | 6.4 | 1.76 | > 100 | 5.32 | 3.8 | > 100 | > 100 | 6.83 | > 100 | CC50 [11]: > 100 µM; GI50 [12]: 2.5 µM; TGI [12]: > 100 µM; CC50 [12]: > 100 µM; GI50 [13]: 2.74 µM; TGI [13]: 13 µM; CC50 [13]: > 100 µM; GI50 [14]: 3.68 µM; LC50 (concentration giving 50% net cell kill) [14]: > 100 µM; TGI [14]: > 100 µM; growth at 10 µM [15]: 40.3%; GI50 [16]: 2.94 µM; LC50 [16]: > 100 µM; TGI [16]: > 100 µM
